# From ChEMBL document CHEMBL4145690, “Rational Design and Structure Validation of a Novel Peptide Inhibitor of the Adenomatous-Polyposis-Coli (APC)-Rho-Guanine-Nucleotide-Exchange-Factor-4 (Asef) Interaction” (J Med Chem, 2018)
# Where a SMILES comes first, the peptide text is derived from it. [ ]: non-standard residue; d: D form. The star is where a group is joined. Ala(4-thiazolyl) = N[C@@H](Cc1cscn1)C(=O)O; Leu(4,5-dehydro) = C=C(C)C[C@H](N)C(=O)O; Ala(2-furyl) = N[C@@H](Cc1ccco1)C(=O)O; Ala(cHept) = N[C@@H](CC1CCCCCC1)C(=O)O; 1Nal = N[C@@H](Cc1cccc2ccccc12)C(=O)O; 2Nal = N[C@@H](Cc1ccc2ccccc2c1)C(=O)O; Ala(cPent) = N[C@@H](CC1CCCC1)C(=O)O; Met(O2) = CS(=O)(=O)CC[C@H](N)C(=O)O; Gly(octyl) = CCCCCCCC[C@H](N)C(=O)O; Gly(cPent) = N[C@H](C(=O)O)C1CCCC1; Ala(cPr) = N[C@@H](CC1CC1)C(=O)O; Met(O) = CS(=O)CC[C@H](N)C(=O)O; 2Thi = N[C@@H](Cc1cccs1)C(=O)O; 3Thi = N[C@@H](Cc1ccsc1)C(=O)O; Cha = N[C@@H](CC1CCCCC1)C(=O)O; Aic = NC1(C(=O)O)Cc2ccccc2C1; Cba = N[C@@H](CC1CCC1)C(=O)O; Chg = N[C@H](C(=O)O)C1CCCCC1; Phg = N[C@H](C(=O)O)c1ccccc1; Tle = CC(C)(C)[C@H](N)C(=O)O; Ac8c = NC1(C(=O)O)CCCCCCC1; Pra = C#CC[C@H](N)C(=O)O; Cbz = O=C(OCc1ccccc1)*
# Biological target: Adenomatous polyposis coli protein (Homo sapiens, UniProt P25054)
# Assay: Binding affinity to APC protein (303 to 739 residues) (unknown origin) incubated for 60 mins followed by probe addition and measured after 60 mins by competitive fluorescence polarization assay
# Method in brief: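 Peptide in DMSO preincubated with protein 60 min at room temperature with shaking; probe added, then 60 min more. Controls: blank, tracer only, complex only. IC50 from dose-response curves, mean of three independent experiments.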
# Sequence of Adenomatous polyposis coli protein (P25054 whole entry, the tested form may be a part): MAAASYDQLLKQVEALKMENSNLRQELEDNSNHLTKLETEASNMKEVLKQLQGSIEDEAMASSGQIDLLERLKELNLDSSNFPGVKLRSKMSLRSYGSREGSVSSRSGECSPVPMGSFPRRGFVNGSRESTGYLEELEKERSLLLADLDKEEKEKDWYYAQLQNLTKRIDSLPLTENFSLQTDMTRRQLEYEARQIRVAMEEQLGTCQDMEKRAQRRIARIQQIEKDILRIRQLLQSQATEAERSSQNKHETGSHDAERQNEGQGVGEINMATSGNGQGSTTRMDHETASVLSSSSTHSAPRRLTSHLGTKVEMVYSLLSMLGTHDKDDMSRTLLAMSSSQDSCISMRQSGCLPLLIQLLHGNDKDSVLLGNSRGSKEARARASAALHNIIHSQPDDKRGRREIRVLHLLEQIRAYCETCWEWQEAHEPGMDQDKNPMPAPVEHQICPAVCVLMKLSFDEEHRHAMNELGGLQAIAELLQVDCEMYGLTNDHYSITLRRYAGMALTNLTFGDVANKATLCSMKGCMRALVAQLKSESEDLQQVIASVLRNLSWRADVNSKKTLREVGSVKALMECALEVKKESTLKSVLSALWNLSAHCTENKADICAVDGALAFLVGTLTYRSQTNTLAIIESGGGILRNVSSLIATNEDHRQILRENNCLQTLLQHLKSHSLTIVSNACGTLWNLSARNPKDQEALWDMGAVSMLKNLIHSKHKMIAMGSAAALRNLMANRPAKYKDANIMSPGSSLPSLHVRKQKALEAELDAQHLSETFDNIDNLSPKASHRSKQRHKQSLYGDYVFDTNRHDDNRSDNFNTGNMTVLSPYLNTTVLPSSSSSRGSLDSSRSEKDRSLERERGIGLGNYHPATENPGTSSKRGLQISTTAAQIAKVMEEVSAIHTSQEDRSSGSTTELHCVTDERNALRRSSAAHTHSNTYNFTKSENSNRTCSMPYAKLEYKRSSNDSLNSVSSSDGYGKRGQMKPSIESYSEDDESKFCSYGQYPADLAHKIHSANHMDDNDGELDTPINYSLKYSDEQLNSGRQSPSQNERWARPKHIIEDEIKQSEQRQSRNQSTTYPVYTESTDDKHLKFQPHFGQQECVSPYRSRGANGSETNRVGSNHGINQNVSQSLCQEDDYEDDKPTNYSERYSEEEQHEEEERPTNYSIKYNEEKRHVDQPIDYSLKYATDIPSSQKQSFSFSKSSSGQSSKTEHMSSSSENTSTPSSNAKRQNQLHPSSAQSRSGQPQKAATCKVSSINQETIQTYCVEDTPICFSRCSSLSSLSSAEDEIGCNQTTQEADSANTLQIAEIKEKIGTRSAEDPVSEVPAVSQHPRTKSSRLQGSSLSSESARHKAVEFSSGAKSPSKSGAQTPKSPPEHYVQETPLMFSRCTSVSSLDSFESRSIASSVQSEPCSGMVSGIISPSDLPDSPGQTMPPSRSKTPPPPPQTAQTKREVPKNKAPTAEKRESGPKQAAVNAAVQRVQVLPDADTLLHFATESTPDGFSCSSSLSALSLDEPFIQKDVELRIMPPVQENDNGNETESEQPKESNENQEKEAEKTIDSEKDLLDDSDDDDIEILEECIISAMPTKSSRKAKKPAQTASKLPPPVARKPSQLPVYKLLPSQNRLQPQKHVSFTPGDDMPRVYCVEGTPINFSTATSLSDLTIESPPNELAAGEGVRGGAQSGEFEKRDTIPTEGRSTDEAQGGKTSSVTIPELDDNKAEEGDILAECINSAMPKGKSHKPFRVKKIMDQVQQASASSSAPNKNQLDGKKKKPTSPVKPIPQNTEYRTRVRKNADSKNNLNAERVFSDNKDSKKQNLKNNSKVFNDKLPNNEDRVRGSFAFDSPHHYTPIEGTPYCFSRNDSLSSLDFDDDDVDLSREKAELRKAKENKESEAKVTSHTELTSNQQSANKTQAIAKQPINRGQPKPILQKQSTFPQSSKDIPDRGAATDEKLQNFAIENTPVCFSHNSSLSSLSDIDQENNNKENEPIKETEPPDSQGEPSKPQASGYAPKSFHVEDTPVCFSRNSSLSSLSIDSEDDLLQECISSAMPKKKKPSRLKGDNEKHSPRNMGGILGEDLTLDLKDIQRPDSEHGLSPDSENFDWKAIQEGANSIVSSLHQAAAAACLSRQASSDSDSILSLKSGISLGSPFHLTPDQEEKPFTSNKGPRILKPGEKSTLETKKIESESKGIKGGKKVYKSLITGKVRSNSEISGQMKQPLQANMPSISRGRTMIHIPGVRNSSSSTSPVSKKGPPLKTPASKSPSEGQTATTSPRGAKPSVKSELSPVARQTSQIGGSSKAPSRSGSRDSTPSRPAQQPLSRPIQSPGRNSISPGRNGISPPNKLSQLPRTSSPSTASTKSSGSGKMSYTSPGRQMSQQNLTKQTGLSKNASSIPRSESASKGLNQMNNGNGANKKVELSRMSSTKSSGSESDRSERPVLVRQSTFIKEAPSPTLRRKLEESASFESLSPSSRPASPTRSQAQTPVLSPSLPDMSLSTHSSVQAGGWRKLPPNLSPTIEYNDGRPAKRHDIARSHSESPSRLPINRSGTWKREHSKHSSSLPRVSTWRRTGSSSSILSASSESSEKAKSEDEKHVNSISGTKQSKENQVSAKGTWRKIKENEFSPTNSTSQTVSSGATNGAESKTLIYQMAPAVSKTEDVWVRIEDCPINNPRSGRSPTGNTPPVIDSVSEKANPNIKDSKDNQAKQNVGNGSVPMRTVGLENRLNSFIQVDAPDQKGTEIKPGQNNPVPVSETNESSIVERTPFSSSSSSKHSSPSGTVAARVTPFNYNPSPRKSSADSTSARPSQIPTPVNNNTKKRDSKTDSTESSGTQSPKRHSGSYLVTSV
row,IC50,SMILES
1,2.01 µM,CC(C)C[C@H](NC(=O)[C@@H](NC(=O)[C@H](CCC(=O)O)NC(=O)CNC(=O)[C@H](C)NC(=O)OCc1ccccc1)[C@H](C)O)C(=O)N[C@@H](Cc1ccc(O)cc1)C(=O)N[C@@H](CCC(=O)O)C(N)=O
2,0.57 µM,C[C@H](NC(=O)OCc1ccccc1)C(=O)NCC(=O)N[C@@H](CCC(=O)O)C(=O)N[C@@H](C)C(=O)N[C@@H](CC1CCCC1)C(=O)N[C@@H](Cc1ccc(O)cc1)C(=O)N[C@@H](CCC(=O)O)C(N)=O (Cbz-AGEA[Ala(cPent)]YE-NH2)
3,1.51 µM,CC(C)C[C@H](NC(=O)[C@H](CS)NC(=O)[C@H](CCC(=O)O)NC(=O)CNC(=O)[C@H](C)NC(=O)OCc1ccccc1)C(=O)N[C@@H](Cc1ccc(O)cc1)C(=O)N[C@@H](CCC(=O)O)C(N)=O (Cbz-AGECLYE-NH2)
4,6.35 µM,CC(C)C[C@H](NC(=O)[C@H](CC(=O)O)NC(=O)[C@H](CCC(=O)O)NC(=O)CNC(=O)[C@H](C)NC(=O)OCc1ccccc1)C(=O)N[C@@H](Cc1ccc(O)cc1)C(=O)N[C@@H](CCC(=O)O)C(N)=O (Cbz-AGEDLYE-NH2)
5,5.19 µM,CC(C)C[C@H](NC(=O)[C@H](CC(N)=O)NC(=O)[C@H](CCC(=O)O)NC(=O)CNC(=O)[C@H](C)NC(=O)OCc1ccccc1)C(=O)N[C@@H](Cc1ccc(O)cc1)C(=O)N[C@@H](CCC(=O)O)C(N)=O (Cbz-AGENLYE-NH2)
6,4.36 µM,C[C@H](NC(=O)OCc1ccccc1)C(=O)NCC(=O)N[C@@H](CCC(=O)O)C(=O)N[C@@H](CO)C(=O)N[C@@H](Cc1ccccc1)C(=O)N[C@@H](Cc1ccc(O)cc1)C(=O)N[C@@H](CCC(=O)O)C(N)=O (Cbz-AGESFYE-NH2)
7,109 µM,C[C@H](NC(=O)OCc1ccccc1)C(=O)NCC(=O)N[C@@H](CCC(=O)O)C(=O)N[C@@H](CO)C(=O)NCC(=O)N[C@@H](Cc1ccc(O)cc1)C(=O)N[C@@H](CCC(=O)O)C(N)=O (Cbz-AGESGYE-NH2)
8,50.6 µM,C[C@H](NC(=O)OCc1ccccc1)C(=O)NCC(=O)N[C@@H](CCC(=O)O)C(=O)N[C@@H](CO)C(=O)N[C@@H](Cc1c[nH]cn1)C(=O)N[C@@H](Cc1ccc(O)cc1)C(=O)N[C@@H](CCC(=O)O)C(N)=O (Cbz-AGESHYE-NH2)
9,3.85 µM,CC[C@H](C)[C@H](NC(=O)[C@H](CO)NC(=O)[C@H](CCC(=O)O)NC(=O)CNC(=O)[C@H](C)NC(=O)OCc1ccccc1)C(=O)N[C@@H](Cc1ccc(O)cc1)C(=O)N[C@@H](CCC(=O)O)C(N)=O (Cbz-AGESIYE-NH2)
10,3.3 µM,CSCC[C@H](NC(=O)[C@H](CO)NC(=O)[C@H](CCC(=O)O)NC(=O)CNC(=O)[C@H](C)NC(=O)OCc1ccccc1)C(=O)N[C@@H](Cc1ccc(O)cc1)C(=O)N[C@@H](CCC(=O)O)C(N)=O (Cbz-AGESMYE-NH2)
11,12.4 µM,CC(C)[C@H](NC(=O)[C@H](CO)NC(=O)[C@H](CCC(=O)O)NC(=O)CNC(=O)[C@H](C)NC(=O)OCc1ccccc1)C(=O)N[C@@H](Cc1ccc(O)cc1)C(=O)N[C@@H](CCC(=O)O)C(N)=O (Cbz-AGESVYE-NH2)
12,10.5 µM,C[C@H](NC(=O)OCc1ccccc1)C(=O)NCC(=O)N[C@@H](CCC(=O)O)C(=O)N[C@@H](CO)C(=O)N[C@@H](Cc1c[nH]c2ccccc12)C(=O)N[C@@H](Cc1ccc(O)cc1)C(=O)N[C@@H](CCC(=O)O)C(N)=O (Cbz-AGESWYE-NH2)
13,5.07 µM,C[C@H](NC(=O)OCc1ccccc1)C(=O)NCC(=O)N[C@@H](CCC(=O)O)C(=O)N[C@@H](CO)C(=O)N[C@@H](Cc1ccc(O)cc1)C(=O)N[C@@H](Cc1ccc(O)cc1)C(=O)N[C@@H](CCC(=O)O)C(N)=O (Cbz-AGESYYE-NH2)
14,10.1 µM,C[C@H](NC(=O)OCc1ccccc1)C(=O)NCC(=O)N[C@@H](CCC(=O)O)C(=O)N[C@@H](CO)C(=O)N[C@@H](Cc1cccc2ccccc12)C(=O)N[C@@H](Cc1ccc(O)cc1)C(=O)N[C@@H](CCC(=O)O)C(N)=O (Cbz-AGES[1Nal]YE-NH2)
15,3.96 µM,C[C@H](NC(=O)OCc1ccccc1)C(=O)NCC(=O)N[C@@H](CCC(=O)O)C(=O)N[C@@H](CO)C(=O)N[C@@H](Cc1ccc2ccccc2c1)C(=O)N[C@@H](Cc1ccc(O)cc1)C(=O)N[C@@H](CCC(=O)O)C(N)=O (Cbz-AGES[2Nal]YE-NH2)
16,4.01 µM,C[C@H](NC(=O)OCc1ccccc1)C(=O)NCC(=O)N[C@@H](CCC(=O)O)C(=O)N[C@@H](CO)C(=O)N[C@@H](Cc1cccs1)C(=O)N[C@@H](Cc1ccc(O)cc1)C(=O)N[C@@H](CCC(=O)O)C(N)=O (Cbz-AGES[2Thi]YE-NH2)
17,6.86 µM,C[C@H](NC(=O)OCc1ccccc1)C(=O)NCC(=O)N[C@@H](CCC(=O)O)C(=O)N[C@@H](CO)C(=O)N[C@@H](Cc1ccsc1)C(=O)N[C@@H](Cc1ccc(O)cc1)C(=O)N[C@@H](CCC(=O)O)C(N)=O (Cbz-AGES[3Thi]YE-NH2)
18,10.3 µM,C[C@H](NC(=O)OCc1ccccc1)C(=O)NCC(=O)N[C@@H](CCC(=O)O)C(=O)N[C@@H](CO)C(=O)NC1(C(=O)N[C@@H](Cc2ccc(O)cc2)C(=O)N[C@@H](CCC(=O)O)C(N)=O)CCCCCCC1 (Cbz-AGES[Ac8c]YE-NH2)

row,IC50,SMILES
1,25.6 µM,C[C@H](NC(=O)OCc1ccccc1)C(=O)NCC(=O)N[C@@H](CCC(=O)O)C(=O)N[C@@H](CO)C(=O)NC1(C(=O)N[C@@H](Cc2ccc(O)cc2)C(=O)N[C@@H](CCC(=O)O)C(N)=O)Cc2ccccc2C1 (Cbz-AGES[Aic]YE-NH2)
2,6.95 µM,C[C@H](NC(=O)OCc1ccccc1)C(=O)NCC(=O)N[C@@H](CCC(=O)O)C(=O)N[C@@H](CO)C(=O)N[C@@H](Cc1ccco1)C(=O)N[C@@H](Cc1ccc(O)cc1)C(=O)N[C@@H](CCC(=O)O)C(N)=O (Cbz-AGES[Ala(2-furyl)]YE-NH2)
3,16.4 µM,C[C@H](NC(=O)OCc1ccccc1)C(=O)NCC(=O)N[C@@H](CCC(=O)O)C(=O)N[C@@H](CO)C(=O)N[C@@H](Cc1cscn1)C(=O)N[C@@H](Cc1ccc(O)cc1)C(=O)N[C@@H](CCC(=O)O)C(N)=O (Cbz-AGES[Ala(4-thiazolyl)]YE-NH2)
4,1.94 µM,C[C@H](NC(=O)OCc1ccccc1)C(=O)NCC(=O)N[C@@H](CCC(=O)O)C(=O)N[C@@H](CO)C(=O)N[C@@H](CC1CCCCCC1)C(=O)N[C@@H](Cc1ccc(O)cc1)C(=O)N[C@@H](CCC(=O)O)C(N)=O (Cbz-AGES[Ala(cHept)]YE-NH2)
5,0.62 µM,C[C@H](NC(=O)OCc1ccccc1)C(=O)NCC(=O)N[C@@H](CCC(=O)O)C(=O)N[C@@H](CO)C(=O)N[C@@H](CC1CCCC1)C(=O)N[C@@H](Cc1ccc(O)cc1)C(=O)N[C@@H](CCC(=O)O)C(N)=O (Cbz-AGES[Ala(cPent)]YE-NH2)
6,1.26 µM,C[C@H](NC(=O)OCc1ccccc1)C(=O)NCC(=O)N[C@@H](CCC(=O)O)C(=O)N[C@@H](CO)C(=O)N[C@@H](CC1CC1)C(=O)N[C@@H](Cc1ccc(O)cc1)C(=O)N[C@@H](CCC(=O)O)C(N)=O (Cbz-AGES[Ala(cPr)]YE-NH2)
7,1.53 µM,C[C@H](NC(=O)OCc1ccccc1)C(=O)NCC(=O)N[C@@H](CCC(=O)O)C(=O)N[C@@H](CO)C(=O)N[C@@H](CC1CCC1)C(=O)N[C@@H](Cc1ccc(O)cc1)C(=O)N[C@@H](CCC(=O)O)C(N)=O (Cbz-AGES[Cba]YE-NH2)
8,1.3 µM,C[C@H](NC(=O)OCc1ccccc1)C(=O)NCC(=O)N[C@@H](CCC(=O)O)C(=O)N[C@@H](CO)C(=O)N[C@@H](CC1CCCCC1)C(=O)N[C@@H](Cc1ccc(O)cc1)C(=O)N[C@@H](CCC(=O)O)C(N)=O (Cbz-AGES[Cha]YE-NH2)
9,2.95 µM,C[C@H](NC(=O)OCc1ccccc1)C(=O)NCC(=O)N[C@@H](CCC(=O)O)C(=O)N[C@@H](CO)C(=O)N[C@H](C(=O)N[C@@H](Cc1ccc(O)cc1)C(=O)N[C@@H](CCC(=O)O)C(N)=O)C1CCCCC1 (Cbz-AGES[Chg]YE-NH2)
10,4.07 µM,C[C@H](NC(=O)OCc1ccccc1)C(=O)NCC(=O)N[C@@H](CCC(=O)O)C(=O)N[C@@H](CO)C(=O)N[C@H](C(=O)N[C@@H](Cc1ccc(O)cc1)C(=O)N[C@@H](CCC(=O)O)C(N)=O)C1CCCC1 (Cbz-AGES[Gly(cPent)]YE-NH2)
11,3.02 µM,CCCCCCCC[C@H](NC(=O)[C@H](CO)NC(=O)[C@H](CCC(=O)O)NC(=O)CNC(=O)[C@H](C)NC(=O)OCc1ccccc1)C(=O)N[C@@H](Cc1ccc(O)cc1)C(=O)N[C@@H](CCC(=O)O)C(N)=O (Cbz-AGES[Gly(octyl)]YE-NH2)
12,3.64 µM,"C=C(C)C[C@H](NC(=O)[C@H](CO)NC(=O)[C@H](CCC(=O)O)NC(=O)CNC(=O)[C@H](C)NC(=O)OCc1ccccc1)C(=O)N[C@@H](Cc1ccc(O)cc1)C(=O)N[C@@H](CCC(=O)O)C(N)=O (Cbz-AGES[Leu(4,5-dehydro)]YE-NH2)"
13,5.73 µM,C[C@H](NC(=O)OCc1ccccc1)C(=O)NCC(=O)N[C@@H](CCC(=O)O)C(=O)N[C@@H](CO)C(=O)N[C@@H](CCS(C)(=O)=O)C(=O)N[C@@H](Cc1ccc(O)cc1)C(=O)N[C@@H](CCC(=O)O)C(N)=O (Cbz-AGES[Met(O2)]YE-NH2)
14,13.9 µM,C[C@H](NC(=O)OCc1ccccc1)C(=O)NCC(=O)N[C@@H](CCC(=O)O)C(=O)N[C@@H](CO)C(=O)N[C@@H](CC[S+](C)[O-])C(=O)N[C@@H](Cc1ccc(O)cc1)C(=O)N[C@@H](CCC(=O)O)C(N)=O (stereo not given in full) (Cbz-AGES[Met(O)]YE-NH2)
15,4.29 µM,C[C@H](NC(=O)OCc1ccccc1)C(=O)NCC(=O)N[C@@H](CCC(=O)O)C(=O)N[C@@H](CO)C(=O)N[C@H](C(=O)N[C@@H](Cc1ccc(O)cc1)C(=O)N[C@@H](CCC(=O)O)C(N)=O)c1ccccc1 (Cbz-AGES[Phg]YE-NH2)
16,30.8 µM,C#CC[C@H](NC(=O)[C@H](CO)NC(=O)[C@H](CCC(=O)O)NC(=O)CNC(=O)[C@H](C)NC(=O)OCc1ccccc1)C(=O)N[C@@H](Cc1ccc(O)cc1)C(=O)N[C@@H](CCC(=O)O)C(N)=O (Cbz-AGES[Pra]YE-NH2)
17,31.5 µM,C[C@H](NC(=O)OCc1ccccc1)C(=O)NCC(=O)N[C@@H](CCC(=O)O)C(=O)N[C@@H](CO)C(=O)N[C@H](C(=O)N[C@@H](Cc1ccc(O)cc1)C(=O)N[C@@H](CCC(=O)O)C(N)=O)C(C)(C)C (Cbz-AGES[Tle]YE-NH2)
